Measurements from ChEMBL document CHEMBL1157343, “Prenylated flavonoids from the heartwood of Artocarpus communis with inhibitory activity on lipopolysaccharide-induced nitric oxide production” (J Nat Prod, 2006).

Tests used:
RAW264.7 [1] = experiment: Cytotoxicity against mouse RAW264.7 cells by MTT assay; type: cell-based
RAW264.7 [2] = experiment: Inhibition of LPS-induced nitric oxide production in mouse RAW264.7 cells assessed as nitrite accumulation after 20 hrs; type: functional, cell-based; settings: RAW264.7, 20 h
Outline: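 RAW 264.7 macrophages grown in DMEM with 10% FBS and penicillin-streptomycin at 37 °C, 5% CO2. Plated at 5 × 10⁵ cells/mL in phenol-red-free 10% FBS-DMEM for 24 h, then PBS-washed, refreshed, and given 1 μg/mL LPS ± samples for 20 h. Nitrite in supernatant measured by Griess reaction at 540 nm against a sodium nitrite standard. Inhibition calculated versus vehicle control; IC50 by nonlinear regression. L-NMMA positive control.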

RAW264.7 [3] = experiment: Selectivity index, ratio of CC50 for mouse RAW264.7 cells to IC50 for nitric oxide production in mouse RAW264.7 cells; type: functional

With `CC(C)=CCc1c(O)ccc2c1O[C@H](c1ccc(O)cc1O)CC2=O` the IC50 (RAW264.7 [1]) was 47.9 µM, the IC50 (RAW264.7 [2]) was 12.3 µM and the “Ratio CC50/IC50” value (RAW264.7 [3]) was 3.9.
`CC1(C)C=Cc2c(ccc(C(=O)/C=C/c3ccc(O)cc3O)c2O)O1` was tested, and the IC50 (RAW264.7 [1]) was 59.2 µM, the IC50 (RAW264.7 [2]) was 18.8 µM and the “Ratio CC50/IC50” value (RAW264.7 [3]) was 3.1.
For `COc1cc2oc3c(c(=O)c2c(O)c1/C=C/C(C)C)C(C=C(C)C)Oc1cc(O)ccc1-3` (stereo not drawn), the IC50 (RAW264.7 [1]) was 46.1 µM, the IC50 (RAW264.7 [2]) was over 60 µM and the “Ratio CC50/IC50” value (RAW264.7 [3]) was under 0.8.
For `COc1cc2oc(-c3ccc(O)cc3O)c(CC=C(C)C)c(=O)c2c(O)c1/C=C/C(C)C` [ARTOCARPIN], the IC50 (RAW264.7 [1]) was 45.3 µM, the IC50 (RAW264.7 [2]) was 18.7 µM and the “Ratio CC50/IC50” value (RAW264.7 [3]) was 2.4.
In the case of `CC(C)=CC1Oc2cc(O)ccc2-c2oc3cc4c(c(O)c3c(=O)c21)C=CC(C)(C)O4` (stereo not drawn) [CUDRAFLAVONE A], the IC50 (RAW264.7 [1]) is reported as 42.1 µM, the IC50 (RAW264.7 [2]) is reported as 42.1 µM and the “Ratio CC50/IC50” value (RAW264.7 [3]) is reported as 1.
`CC(C)=CCc1c(O)cc2oc(-c3ccc(O)cc3O)c(CC=C(C)C)c(=O)c2c1O` [CUDRAFLAVONE C] was tested, and the IC50 (RAW264.7 [1]) was 59.2 µM, the IC50 (RAW264.7 [2]) was 52.3 µM and the “Ratio CC50/IC50” value (RAW264.7 [3]) was 1.1.
In the case of `C/C(=C/Cc1c(O)ccc(C(=O)/C=C/c2ccc(O)cc2)c1O)COC(=O)/C=C/c1ccc(O)cc1` [GEMICHALCONE B], the IC50 (RAW264.7 [1]) is reported as 35.1 µM, the IC50 (RAW264.7 [2]) is reported as 9.3 µM and the “Ratio CC50/IC50” value (RAW264.7 [3]) is reported as 3.8.
In the case of `COc1cc(/C=C/C(=O)OC/C(C)=C\Cc2c(O)ccc(C(=O)/C=C/c3ccc(O)cc3O)c2O)ccc1O` [GEMICHALCONES C], the IC50 (RAW264.7 [1]) is reported as 37.6 µM, the IC50 (RAW264.7 [2]) is reported as 23.9 µM and the “Ratio CC50/IC50” value (RAW264.7 [3]) is reported as 1.6.
`CC(C)=CCc1c(O)ccc(C(=O)/C=C/c2ccc(O)cc2)c1O` [ISOBAVACHALCONE] was tested, and the IC50 (RAW264.7 [1]) was 16.4 µM, the IC50 (RAW264.7 [2]) was 6.4 µM and the “Ratio CC50/IC50” value (RAW264.7 [3]) was 2.6.
In the case of `CC(C)=CCc1c(O)ccc(C(=O)/C=C/c2ccc(O)cc2O)c1O` [MORACHALCONE A], the IC50 (RAW264.7 [1]) is reported as 58 µM, the IC50 (RAW264.7 [2]) is reported as 16.4 µM and the “Ratio CC50/IC50” value (RAW264.7 [3]) is reported as 3.5.
`CNC(=N)NCCC[C@H](N)C(=O)O` [TILARGININE] was tested, and the IC50 (RAW264.7 [1]) was over 50 µM, the IC50 (RAW264.7 [2]) was 19.2 µM and the “Ratio CC50/IC50” value (RAW264.7 [3]) was over 2.6.
